Calls of active or inactive are those of the source. The rule behind the calls is not given here.
Tests used:
Type in all cases: cell-based
Estrogen receptor beta [1] = target: T1, Estrogen receptor beta (Homo sapiens, UniProt Q92731); experiment: Antagonist activity at human Gal4-fused ER-beta expressed in HEK293 cells assessed as inhibition of 17beta-estradiol-induced effect at 3 uM by luciferase reporter gene assay
Procedure, shortened: (§1)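 Antagonist mode in transfected HEK293 GAL4-ER luciferase system, with cells co-treated with 0.3 nM 17beta-estradiol. Compound added 8 h post-transfection, 16–20 h treatment, luciferase normalized to beta-galactosidase, triplicate means.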

[2] = target: T2, Estrogen receptor (Homo sapiens) (UniProt P03372); experiment: Agonist activity at human Gal4-fused ER-alpha expressed in HEK293 cells at 10 uM by luciferase reporter gene assay relative to 17beta-estradiol
T2 sequence (whole entry): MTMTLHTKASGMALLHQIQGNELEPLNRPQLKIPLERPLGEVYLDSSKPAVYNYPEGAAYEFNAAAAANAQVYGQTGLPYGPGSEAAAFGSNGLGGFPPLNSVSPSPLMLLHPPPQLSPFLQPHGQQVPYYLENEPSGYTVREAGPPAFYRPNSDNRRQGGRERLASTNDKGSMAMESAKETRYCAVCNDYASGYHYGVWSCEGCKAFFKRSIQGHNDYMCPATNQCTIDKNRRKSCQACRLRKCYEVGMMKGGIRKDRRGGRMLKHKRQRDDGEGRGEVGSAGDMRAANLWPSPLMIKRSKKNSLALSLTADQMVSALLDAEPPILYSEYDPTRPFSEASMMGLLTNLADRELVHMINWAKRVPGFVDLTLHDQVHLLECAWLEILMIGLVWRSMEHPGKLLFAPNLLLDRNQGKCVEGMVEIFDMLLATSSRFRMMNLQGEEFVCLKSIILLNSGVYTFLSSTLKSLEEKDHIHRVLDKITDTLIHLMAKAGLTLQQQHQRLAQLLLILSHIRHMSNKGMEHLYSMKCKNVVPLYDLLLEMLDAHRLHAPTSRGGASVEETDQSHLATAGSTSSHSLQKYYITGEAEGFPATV
Procedure, shortened: (§2)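 Agonist mode: HEK293 cells in phenol-red-free DMEM with 5% FBS, 37 °C, 5% CO2, calcium phosphate cotransfected with GAL4-responsive MH100(UAS)x4-tk-LUC reporter, ER receptor fragment plasmid and beta-galactosidase plasmid. Compound added 8 h post-transfection, cells harvested 16–20 h later. Luciferase normalized to beta-galactosidase, triplicate means.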

[3] = target: T2, Estrogen receptor (Homo sapiens); experiment: Antagonist activity at human Gal4-fused ER-alpha expressed in HEK293 cells assessed as inhibition of 17beta-estradiol-induced effect at 3 uM by luciferase reporter gene assay; procedure, shortened: as §1
[4] = target: T3, Steryl-sulfatase (Homo sapiens) (UniProt P08842); experiment: Inhibition of steroid sulfatase in human MCF7 cells assessed as conversion of [3H]E1S to [3H]E1 and [3H]E2 at 0.1 uM after 5 hrs by liquid scintillation counting
T3 sequence (whole entry): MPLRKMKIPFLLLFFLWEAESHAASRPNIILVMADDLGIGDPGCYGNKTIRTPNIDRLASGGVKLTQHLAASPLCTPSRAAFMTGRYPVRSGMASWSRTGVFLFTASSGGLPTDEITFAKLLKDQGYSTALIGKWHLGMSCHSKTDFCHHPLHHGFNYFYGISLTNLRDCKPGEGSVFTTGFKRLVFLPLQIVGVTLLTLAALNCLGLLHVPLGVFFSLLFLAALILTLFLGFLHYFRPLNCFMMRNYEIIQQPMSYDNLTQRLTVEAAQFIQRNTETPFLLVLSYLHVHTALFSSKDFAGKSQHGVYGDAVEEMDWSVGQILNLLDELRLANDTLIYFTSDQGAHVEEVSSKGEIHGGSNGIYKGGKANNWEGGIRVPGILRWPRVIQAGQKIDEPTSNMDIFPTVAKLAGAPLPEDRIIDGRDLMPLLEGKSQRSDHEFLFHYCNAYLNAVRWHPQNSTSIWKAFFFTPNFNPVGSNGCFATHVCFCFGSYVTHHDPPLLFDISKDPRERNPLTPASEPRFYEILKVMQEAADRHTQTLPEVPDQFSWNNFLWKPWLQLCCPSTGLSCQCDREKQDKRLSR
Procedure, shortened: (§3)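 MCF-7 homogenate (freeze–thaw five times, diluted in Tris–EDTA, centrifuged 15,000g 4 °C 15 min, supernatant adjusted to 0.2 mg/mL protein by Bradford) incubated with [3H]E1S (final 10 nM) and inhibitor at 37 °C for 5 h. Toluene extraction of [3H]E1 plus [3H]E2, liquid scintillation counting; 1 uM STX64 defined 100%; triplicate.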

Steryl-sulfatase = target: T4, Steryl-sulfatase (Homo sapiens, UniProt P08842); experiment: Inhibition of steroid sulfatase in human MCF7 cells assessed as conversion of [3H]E1S to [3H]E1 and [3H]E2 after 5 hrs by liquid scintillation counting; procedure, shortened: as §3
T4 sequence (P08842 whole entry): T3 sequence (whole entry)

[5] = target: T3, Steryl-sulfatase (Homo sapiens); experiment: Inhibition of steroid sulfatase in human MCF7 cells assessed as conversion of [3H]E1S to [3H]E1 and [3H]E2 at 1 uM after 5 hrs by liquid scintillation counting; procedure, shortened: as §3
Estrogen receptor beta [6] = target: T1, Estrogen receptor beta; experiment: Agonist activity at human Gal4-fused ER-beta expressed in HEK293 cells at 10 uM by luciferase reporter gene assay relative to 17beta-estradiol; procedure, shortened: as §2
Estrogen receptor [7] = target: T5, Estrogen receptor (Homo sapiens, UniProt P03372); experiment: Agonist activity at human Gal4-fused ER-alpha expressed in HEK293 cells by luciferase reporter gene assay
T5 sequence (P03372 whole entry): T2 sequence (whole entry)
Procedure, shortened: (§4)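 GAL4-ER fusion reporter in HEK293 (phenol-red-free DMEM, 5% FBS), calcium phosphate transfection with MH100(UAS)x4-tk-LUC and beta-galactosidase control; compounds given 8 h after transfection, harvest at 16–20 h. Luciferase/beta-galactosidase ratio, triplicate means; agonism expressed as EC50 (nM).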

Estrogen receptor [8] = target: T5, Estrogen receptor; experiment: Antagonist activity at human Gal4-fused ER-alpha expressed in HEK293 cells assessed as inhibition of 17beta-estradiol-induced effect by luciferase reporter gene assay
Procedure, shortened: (§5)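 With 0.3 nM 17beta-estradiol present, HEK293 cells calcium phosphate cotransfected with GAL4-responsive luciferase reporter, ER plasmid and beta-galactosidase were treated 8 h post-transfection for 16–20 h. Normalized luciferase, triplicate means; antagonism expressed as IC50 (nM).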

Estrogen receptor beta [9] = target: T1, Estrogen receptor beta; experiment: Antagonist activity at human Gal4-fused ER-beta expressed in HEK293 cells assessed as inhibition of 17beta-estradiol-induced effect by luciferase reporter gene assay; procedure, shortened: as §5
Estrogen receptor beta [10] = target: T1, Estrogen receptor beta; experiment: Agonist activity at human Gal4-fused ER-beta expressed in HEK293 cells by luciferase reporter gene assay; procedure, shortened: as §4
Estrogen receptor beta [11] = target: T1, Estrogen receptor beta; experiment: Antagonist activity at human Gal4-fused ER-beta expressed in HEK293 cells assessed as inhibition of 17beta-estradiol-induced effect at 1 uM by luciferase reporter gene assay; procedure, shortened: as §1

T1 sequence (Q92731 whole entry, the tested form may be a part): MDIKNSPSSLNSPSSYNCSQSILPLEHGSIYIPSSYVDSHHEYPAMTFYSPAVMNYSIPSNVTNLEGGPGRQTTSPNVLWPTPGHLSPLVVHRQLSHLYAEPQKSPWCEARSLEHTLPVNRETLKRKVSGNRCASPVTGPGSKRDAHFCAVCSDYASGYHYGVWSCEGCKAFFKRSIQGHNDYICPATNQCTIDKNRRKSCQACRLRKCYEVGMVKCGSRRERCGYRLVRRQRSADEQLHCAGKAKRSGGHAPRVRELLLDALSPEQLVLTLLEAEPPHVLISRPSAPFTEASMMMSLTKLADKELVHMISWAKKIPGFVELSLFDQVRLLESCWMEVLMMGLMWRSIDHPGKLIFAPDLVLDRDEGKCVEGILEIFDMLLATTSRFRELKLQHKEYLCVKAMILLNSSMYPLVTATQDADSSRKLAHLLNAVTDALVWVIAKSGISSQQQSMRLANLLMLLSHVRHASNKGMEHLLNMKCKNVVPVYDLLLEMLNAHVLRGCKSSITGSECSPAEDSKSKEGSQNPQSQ

CC[Si](CC)(c1ccc(OS(N)(=O)=O)c(C)c1)c1ccc(OS(N)(=O)=O)c(C)c1
inhibition (Estrogen receptor beta [1]): 47.2% | Activity [2]: inactive | inhibition [3]: 94.8% | inhibition [4]: 22.6% | IC50 (Steryl-sulfatase): 170 nM | inhibition [5]: 82.6% | Activity (Estrogen receptor beta [6]): inactive

NS(=O)(=O)Oc1ccc(Sc2ccc(OS(N)(=O)=O)cc2)cc1
inhibition (Estrogen receptor beta [1]): inactive | inhibition [4]: 57.1% | EC50 (Estrogen receptor [7]): Active | IC50 (Steryl-sulfatase): 88 nM | inhibition [5]: 89.7% | Activity (Estrogen receptor beta [6]): 82.8%

CCC[Si](CCC)(c1ccc(OS(N)(=O)=O)c(C)c1)c1ccc(OS(N)(=O)=O)c(C)c1
inhibition (Estrogen receptor beta [1]): 18% | inhibition [3]: 87.1% | inhibition [4]: < 10% | inhibition [5]: 18.7%

NS(=O)(=O)Oc1ccc(Cc2ccc(OS(N)(=O)=O)cc2)cc1
inhibition (Estrogen receptor beta [1]): 2.25% | inhibition [4]: < 10% | EC50 (Estrogen receptor [7]): Active | IC50 (Steryl-sulfatase): 1020 nM | inhibition [5]: 50.1%

CCCCC(CCCC)(c1ccc(OS(N)(=O)=O)c(C)c1)c1ccc(OS(N)(=O)=O)c(C)c1
inhibition (Estrogen receptor beta [1]): inactive | inhibition [3]: 42.5% | inhibition [4]: 10.3% | inhibition [5]: 28%

CCC(CC)(c1ccc(O)cc1)c1ccc(O)cc1
IC50 (Estrogen receptor [8]): 118 nM | EC50 (Estrogen receptor [7]): Not Active | Activity (Estrogen receptor beta [6]): 9.3%

CCCC[Si](CCCC)(c1ccc(OS(N)(=O)=O)c(C)c1)c1ccc(OS(N)(=O)=O)c(C)c1
inhibition (Estrogen receptor beta [1]): inactive | inhibition [3]: 16.4% | inhibition [4]: < 10% | inhibition [5]: 16.4%

C[Si](C)(c1ccc(O)cc1)c1ccc(OS(N)(=O)=O)cc1
inhibition [4]: 25.2% | inhibition [5]: 76.4%

CC[Si](CC)(c1ccc(O)c(C)c1)c1ccc(O)c(C)c1
inhibition (Estrogen receptor beta [1]): 53.5% | IC50 (Estrogen receptor [8]): 29.7 nM

CCCC(CCC)(c1ccc(OS(N)(=O)=O)c(C)c1)c1ccc(OS(N)(=O)=O)c(C)c1
inhibition (Estrogen receptor beta [1]): 43.9% | inhibition [3]: 54.9% | inhibition [4]: < 10% | inhibition [5]: 21.1%

CCCC(CCC)(c1ccc(O)c(C)c1)c1ccc(O)c(C)c1
EC50 (Estrogen receptor [7]): Not Active | Activity (Estrogen receptor beta [6]): 6.1%

Oc1ccc(Cc2ccc(O)cc2)cc1
inhibition [3]: 22.6% | IC50 (Estrogen receptor beta [9]; hek293): Not Active

C[Si](C)(c1ccc(O)cc1)c1ccc(O)cc1
Activity [2]: 25.3% | inhibition [3]: 50.9% | inhibition [4]: < 10% | inhibition [5]: < 10% | IC50 (Estrogen receptor beta [9]; hek293): Not Active

CC(C)(c1ccc(O)cc1)c1ccc(O)cc1 [BISPHENOL A]
Activity [2]: 28.7% | inhibition [3]: 36.1% | IC50 (Estrogen receptor beta [9]; hek293): Not Active

NS(=O)(=O)Oc1ccc2c3c(c(=O)oc2c1)CCCCC3
inhibition [5]: 100%

CN(C)S(=O)(=O)Oc1ccc([Si](C)(C)c2ccc(OS(=O)(=O)N(C)C)cc2)cc1
inhibition [4]: < 10% | inhibition [5]: < 10%

CCC(CC)(c1ccc(OS(N)(=O)=O)cc1)c1ccc(OS(N)(=O)=O)cc1
inhibition (Estrogen receptor beta [1]): 49.3% | Activity [2]: inactive | inhibition [3]: 53.2% | inhibition [4]: 11% | inhibition [5]: 29.9% | Activity (Estrogen receptor beta [6]): inactive

C[Si](C)(c1ccc(OS(N)(=O)=O)cc1)c1ccc(OS(N)(=O)=O)cc1
inhibition (Estrogen receptor beta [1]): inactive | Activity [2]: 10.8% | inhibition [3]: inactive | inhibition [4]: 35.8% | inhibition [5]: 81.9% | Activity (Estrogen receptor beta [6]): 16.7%

CCC[Si](CCC)(c1ccc(O)c(C)c1)c1ccc(O)c(C)c1
Activity [2]: 5.6% | IC50 (Estrogen receptor [8]): 26.2 nM | Activity (Estrogen receptor beta [6]): 4.9% | IC50 (Estrogen receptor beta [9]; read-out: IC50): 804 nM

CC(C)(c1ccc(OS(N)(=O)=O)cc1)c1ccc(OS(N)(=O)=O)cc1
inhibition (Estrogen receptor beta [1]): 7.79% | Activity [2]: 9.5% | inhibition [3]: 6.63% | inhibition [4]: < 10% | inhibition [5]: < 10% | Activity (Estrogen receptor beta [6]): inactive

CCC(CC)(c1ccc(OS(N)(=O)=O)c(C)c1)c1ccc(OS(N)(=O)=O)c(C)c1
inhibition (Estrogen receptor beta [1]): 49.3% | Activity [2]: inactive | inhibition [3]: 36.7% | inhibition [4]: < 10% | inhibition [5]: 25.4% | Activity (Estrogen receptor beta [6]): inactive

CC[Si](CC)(c1ccc(OS(N)(=O)=O)cc1)c1ccc(OS(N)(=O)=O)cc1
inhibition (Estrogen receptor beta [1]): 62.8% | Activity [2]: inactive | inhibition [3]: 100% | inhibition [4]: 62% | inhibition [5]: 96.4% | Activity (Estrogen receptor beta [6]): 1.1%

CCC(CC)(c1ccc(O)c(C)c1)c1ccc(O)c(C)c1
IC50 (Estrogen receptor [8]): 3.53 nM | EC50 (Estrogen receptor [7]): Not Active | EC50 (Estrogen receptor beta [10]): Not Active

CC[Si](CC)(c1ccc(O)cc1)c1ccc(O)cc1
Activity [2]: 7.1% | IC50 (Estrogen receptor [8]): 115 nM | Activity (Estrogen receptor beta [6]): 11.9% | inhibition (Estrogen receptor beta [11]): 53%

CCCCC(CCCC)(c1ccc(O)c(C)c1)c1ccc(O)c(C)c1
EC50 (Estrogen receptor [7]): Not Active | EC50 (Estrogen receptor beta [10]): Not Active

Oc1ccc(Sc2ccc(O)cc2)cc1
Activity [2]: 37.8% | IC50 (Estrogen receptor beta [9]; hek293): Not Active

Source: ChEMBL document CHEMBL3232760 (Bioorg Med Chem, 2014)
